Data: ChEMBL document CHEMBL4480417, “Methylsulfonylated Polyketides Produced by Neosartorya udagawae HDN13-313 via Exogenous Addition of Small Molecules” (J Nat Prod, 2019)
Activity calls are given as the source filed them. The rule behind the calls is not given here.

Columns and labels:
K562 = assay: Cytotoxicity against human K562 cells at 30 uM after 72 hrs by MTT assay; format: cell-based; conditions: k562, 72 h
HeLa = assay: Cytotoxicity against human HeLa cells at 30 uM after 72 hrs by MTT assay; format: cell-based
HCT-116 = assay: Cytotoxicity against human HCT116 cells at 30 uM after 72 hrs by MTT assay; format: cell-based; conditions: hct-116, 72 h
HL-60 = assay: Cytotoxicity against human HL60 cells at 30 uM after 72 hrs by MTT assay; format: cell-based; conditions: hl-60, 72 h
HepG2 = assay: Lipid lowering activity in human HepG2 cells assessed as reduction in oleic acid-induced lipid accumulation at 10 uM after 24 hrs by oil red O staining based spectrophotometric method; format: functional, cell-based
Procedure, shortened: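 HepG2 cells in log phase seeded at 1.2 × 10^4 cells/well, grown 12 h to 70–80% confluence, then serum-starved 12 h in serum-free DMEM. Oleic acid added (final 80 μM) with test agent or simvastatin (final 10 μM), 24 h. Blank: DMEM only; OA alone as negative control. Cells fixed in 4% paraformaldehyde, rinsed with 60% 2-propanol, stained with 0.3% Oil Red O for 1 h, dye dissolved in DMSO, OD 358 nm; ≥3 experiments, mean ± SEM.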

What does the source list for `COc1cc(S(C)(=O)=O)cc2c(=O)oc3cc(CO)cc(O)c3c(=O)c12`?
Activity (K562): Non-Toxic; Activity (HeLa): Non-Toxic; Activity (HCT-116): Non-Toxic; Activity (HL-60): Non-Toxic; Activity (HepG2): Active

For `COc1c(O)c(O)c(C)c(S(C)(=O)=O)c1O`, which Activity (K562) is on record?
Its Activity is “Non-Toxic”.

What about the Activity (HeLa) of the same compound?
The Activity was “Non-Toxic”.

What about the Activity (HCT-116) of the same compound?
The Activity was “Non-Toxic”.

And the Activity (HL-60)?
The Activity was “Non-Toxic”.

Which results are given for `COc1c(O)ccc2c(=O)oc3cc(CO)cc(O)c3c(=O)c12`?
Activity (K562): Non-Toxic; Activity (HeLa): Non-Toxic; Activity (HCT-116): Non-Toxic; Activity (HL-60): Non-Toxic

With `CCC(C)(C)C(=O)O[C@H]1C[C@@H](C)C=C2C=C[C@H](C)[C@H](CC[C@@H]3C[C@@H](O)CC(=O)O3)[C@H]21` as the compound, how does the Activity (HepG2) read?
Its Activity is “Active”.
